This note sets out measurements from ChEMBL document CHEMBL1154565, “Cytotoxic constituents of the roots of Ekmanianthe longiflora” (2000).

Test [1] is described as follows: (§1) Cytotoxicity against human BC1 cells. The note with it: read-out: ED50 (the source's name). Format: functional.
The nature of test [2]: (§2) Cytotoxicity against human […] cells. As to conditions: read-out: ED50 (the source's name). Format: functional.
In the next test the test system is Col2. Put plainly: Cytotoxicity against human Col2 cells. Format: functional. The note with it: for EC50: read-out: ED50 (the source's name).
For the next test, the system named is KB. Put plainly: Cytotoxicity against human KB cells. Format: functional. As to conditions: for EC50: read-out: ED50 (the source's name).
A short description of test [3]: (§3) Cytotoxicity against human multidrug resistant KB-V cells in presence of vinblastine. Format: functional. As to conditions: KBV, read-out: ED50 (the source's name).
Test [4] can be described thus: (§4) Cytotoxicity against human multidrug resistant KB-V cells. The note with it: KBV, read-out: ED50 (the source's name). The class given is functional.
The next test deals with LNCaP. Put plainly: Cytotoxicity against human LNCaP cells. The class given is functional. The note with it: for EC50: read-out: ED50 (the source's name).
The subject of another test is SW626. Put plainly: Cytotoxicity against human SW626 cells. Format: functional. As to conditions: for EC50: read-out: ED50 (the source's name).
Another test deals with SK-N-SH. Put plainly: Cytotoxicity against human SK-N-SH cells. The note with it: for EC50: read-out: ED50 (the source's name). The class given is functional.
The test system of another test is M109 (Mus musculus). Put plainly: Cytotoxicity against mouse M109 cells. As to conditions: for EC50: read-out: ED50 (the source's name).
For the next test, the system named is BC1. Described as §1. The class given is functional.
The test system of the next test is Lo1. Described as §2. The class given is functional.
In test [5] the test system is KB-V. The description is as §3. The class given is functional.
For test [6], the system named is KB-V. The test is described as §4. The class given is functional.
The test system of the next test is P388. Put plainly: Antitumor activity against mouse P388 leukemia system at 72 mg/kg, ip relative to control. The class given is functional. As to conditions: route intraperitoneal. In a few lines:
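Six female CDF1 mice per group received 10^6 P-388 cells i.p. in 0.5 mL RPMI medium. Starting one day later, test compound was given i.p. daily for 5 days, with doses of 8, 24 and 72 mg/kg/injection. Read-out was survival, reported as % T/C (median survival of treated over control ×100). T/C ≥125% was taken as significant.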

The term T/C denotes the result in the treated group divided by that in the control group, in per cent.

≈ marks a conversion by molar mass, not a printed value. Calls of active or inactive are those of the source. The calls are words filed in the database; no cut-off is given here.

`CC1(C)CCC2=C(O1)C(=O)c1ccccc1C2=O` [ALPHA-LAPACHONE]: the EC50 worked out at 6.7 µg/mL (≈ 27.7 µM) in test [1]; 5.3 µg/mL (≈ 21.9 µM) in test [2]; 9.9 µg/mL (≈ 40.9 µM) in the test on Col2; 13 µg/mL (≈ 53.7 µM) with KB; 8.3 µg/mL in [3]; 12.9 µg/mL (≈ 53.2 µM) in test [4]. Further, the EC50 is 7.1 µg/mL (≈ 29.3 µM) with LNCaP, 3 µg/mL (≈ 12.4 µM) in the test with SW626, 5.1 µg/mL (≈ 21.1 µM) in the test on SK-N-SH and 9 µg/mL (≈ 37.1 µM) in the test on M109 (Mus musculus).
As for `CC(C)=CC[C@H]1C[C@H](O)c2ccccc2C1=O`, the outcome in the test with BC1, in the test on Lo1, in the test on Col2, with KB, with KB-V [5] and in the test with KB-V [6] was inactive. Moreover, the result in the test on LNCaP, with SW626, in the test with SK-N-SH and in the test with M109 (Mus musculus) was inactive.
Take `CC(C)=CC[C@H]1C(=O)c2ccccc2[C@@H](O)[C@@H]1O`: the outcome in the test with BC1, in the test with Lo1, in the test on Col2, in the test with KB, in the test on KB-V [5] and with KB-V [6] was inactive. For the same molecule, the outcome in the test with LNCaP, in the test on SW626, with SK-N-SH and in the test on M109 (Mus musculus) was inactive.
As for `CC(O)c1cc2c(o1)C(=O)c1ccccc1C2=O` (stereo unspecified), the EC50 was 3.2 µg/mL (≈ 13.2 µM) in test [1]; 0.2 µg/mL (≈ 0.826 µM) in test [2]; 1.8 µg/mL (≈ 7.43 µM) with Col2; 0.5 µg/mL (≈ 2.06 µM) with KB; 1.2 µg/mL in [3]; 2 µg/mL (≈ 8.26 µM) in test [4]. Also, the EC50 with LNCaP was 3.5 µg/mL (≈ 14.4 µM); in the test on SW626, 0.3 µg/mL (≈ 1.24 µM); in the test with SK-N-SH it was 4 µg/mL (≈ 16.5 µM); with M109 (Mus musculus), 1.8 µg/mL (≈ 7.43 µM). In the test with P388, this molecule had a T/C of 110%.
Consider `CC(C)=CC[C@@H]1C(=O)c2ccccc2[C@@H](O)[C@@H]1O`, for which the outcome with BC1, with Lo1, in the test on Col2, with KB, with KB-V [5] and with KB-V [6] was inactive. For the same molecule, the result in the test with LNCaP, in the test with SW626, with SK-N-SH and in the test with M109 (Mus musculus) was inactive.
In the case of `CC(C)(O)[C@H]1C[C@H]2C(=O)c3ccccc3[C@@H](O)[C@@H]2O1` (relative stereo), the outcome with BC1, with Lo1, in the test on Col2, with KB, with KB-V [5] and in the test on KB-V [6] was inactive. Further, the result with LNCaP, in the test with SW626, with SK-N-SH and in the test on M109 (Mus musculus) was inactive.
On to `CC(C)=CC[C@@H]1C[C@H](O)c2ccccc2C1=O`, for which the outcome in the test on BC1, with Lo1, in the test on Col2, in the test on KB, with KB-V [5] and with KB-V [6] was inactive. Further, the result in the test on LNCaP, in the test with SW626, in the test on SK-N-SH and in the test with M109 (Mus musculus) was inactive.
For `C=C(C)C1CC2=C(O1)C(=O)c1ccccc1C2=O` (stereo not drawn) [DEHYDROISO-ALPHA-LAPACHONE], the EC50 in test [1] is 1 µg/mL (≈ 4.16 µM); in test [2], 0.2 µg/mL (≈ 0.832 µM); in the test on Col2, 0.2 µg/mL (≈ 0.832 µM); in the test on KB, 0.2 µg/mL (≈ 0.832 µM); in [3], 0.3 µg/mL; in [4], 0.5 µg/mL (≈ 2.08 µM). The EC50 in the test with LNCaP was 0.2 µg/mL (≈ 0.832 µM); with SW626, 0.3 µg/mL (≈ 1.25 µM); in the test on SK-N-SH it was 0.2 µg/mL (≈ 0.832 µM); in the test on M109 (Mus musculus) it was 0.4 µg/mL (≈ 1.66 µM).
Turning to `CC(=O)c1cc2c(o1)C(=O)c1ccccc1C2=O` [NAPABUCASIN], the EC50 is 0.4 µg/mL (≈ 1.67 µM) in test [1]; 0.3 µg/mL (≈ 1.25 µM) in [2]; 0.4 µg/mL (≈ 1.67 µM) in the test on Col2; 0.2 µg/mL (≈ 0.833 µM) in the test on KB; 0.9 µg/mL in test [3]; 0.9 µg/mL (≈ 3.75 µM) in test [4]. Also, the EC50 was found to be 0.2 µg/mL (≈ 0.833 µM) with LNCaP, 0.2 µg/mL (≈ 0.833 µM) in the test on SW626, 0.8 µg/mL (≈ 3.33 µM) with SK-N-SH and 0.9 µg/mL (≈ 3.75 µM) in the test with M109 (Mus musculus).
